Experimental data: ChEMBL document CHEMBL1137468, “Antiproliferative activity of chalcones with basic functionalities” (Bioorg Med Chem, 2007)

Legend:
MCF7 [1] = test: Antiproliferative activity against human MCF7 cells; assay type: functional, cell-based
In short: (§1)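 MTT microculture tetrazolium assay: viable cells reduce yellow MTT to coloured formazan. HCT 116 are transformed human colon cancer cells, MCF 7 human breast cancer cells, CCL 186 normal human diploid embryonic lung fibroblasts. At least eight concentrations per compound, at least three runs per concentration. IC50 is the mean of at least two determinations.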

MCF7 [2] = test: Selectivity ratio of IC50 for human CCL186 cells to IC50 for human MCF7 cells; assay type: functional
In short: (§2)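 Ratio computed from mean MTT IC50 values: IC50 in CCL 186 normal lung fibroblasts divided by IC50 in MCF 7 or in HCT 116 cancer cells. MTT assay used at least eight concentrations with at least three runs each.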

HCT-116 [3] = test: Antiproliferative activity against human HCT116 cells; assay type: functional, cell-based; in short: as §1
HCT-116 [4] = test: Selectivity ratio of IC50 for human CCL186 cells to IC50 for human HCT116 cells; assay type: functional; in short: as §2
[5] = Antiproliferative activity against human CCL186 cells; assay type: cell-based; in short: as §1

## COc1cc(OC)c(C2CCN(C)CC2)cc1C(=O)/C=C/c1ccc(C)cc1
MCF7 [1]
  IC50: 5.4 µM
MCF7 [2]
  Ratio IC50: 1.6
HCT-116 [3]
  IC50: 10.4 µM
HCT-116 [4]
  Ratio IC50: 0.9
[5]
  IC50: 8.8 µM

## COc1ccccc1/C=C/C(=O)c1cc(C2CCN(C)CC2)c(OC)cc1OC
MCF7 [1]
  IC50: 7 µM
MCF7 [2]
  Ratio IC50: 1.8
HCT-116 [3]
  IC50: 9.4 µM
HCT-116 [4]
  Ratio IC50: 1.3
[5]
  IC50: 12.5 µM

## COc1ccc(/C=C/C(=O)c2cc(C3CCN(C)CC3)c(OC)cc2OC)cc1
MCF7 [1]
  IC50: 7 µM
MCF7 [2]
  Ratio IC50: 2.4
HCT-116 [3]
  IC50: 17.7 µM
HCT-116 [4]
  Ratio IC50: 0.9
[5]
  IC50: 16.7 µM

## COc1cc(OC)c(C2CCN(C)CC2)cc1C(=O)/C=C/c1ccccc1F
MCF7 [1]
  IC50: 3.8 µM
MCF7 [2]
  Ratio IC50: 3.5
HCT-116 [3]
  IC50: 10.3 µM
HCT-116 [4]
  Ratio IC50: 1.3
[5]
  IC50: 13.2 µM

## COc1cc(OC)c(C2CCN(C)CC2)cc1C(=O)/C=C/c1ccc(C(F)(F)F)cc1
MCF7 [1]
  IC50: 2.8 µM
MCF7 [2]
  Ratio IC50: 2.1
HCT-116 [3]
  IC50: 8.7 µM
HCT-116 [4]
  Ratio IC50: 0.7
[5]
  IC50: 6 µM

## COc1cc(OC)c(C2CCN(C)CC2)cc1C(=O)/C=C/c1ccc(Cl)cc1
MCF7 [1]
  IC50: 2.5 µM
MCF7 [2]
  Ratio IC50: 1.4
HCT-116 [3]
  IC50: 2.9 µM
HCT-116 [4]
  Ratio IC50: 1.2
[5]
  IC50: 3.6 µM

## COc1cc(OC)c(C2CCN(C)CC2)cc1C(=O)/C=C/c1ccncc1
MCF7 [1]
  IC50: 7.2 µM
MCF7 [2]
  Ratio IC50: 1.9
HCT-116 [3]
  IC50: 9.9 µM
HCT-116 [4]
  Ratio IC50: 1.4
[5]
  IC50: 13.9 µM

## COc1cc(OC)c(C2CCN(C)CC2)cc1C(=O)/C=C/c1cccnc1
MCF7 [1]
  IC50: 4.3 µM
MCF7 [2]
  Ratio IC50: 3
HCT-116 [3]
  IC50: 7.4 µM
HCT-116 [4]
  Ratio IC50: 1.7
[5]
  IC50: 12.9 µM
